Assay results from ChEMBL document CHEMBL3243987 (J Med Chem, 1979).
Converted amounts (≈) assume the structure as drawn.

Experiments:
[1] = system: CCRF-CEM; experiment: Antitumor activity against human CCRF-CEM assessed as growth inhibition; format: functional; conditions: read-out: ID50 (the source's name)
[2] = molecular target: Dihydrofolate reductase (Lactobacillus casei, UniProt P00381); experiment: Inhibition of Lactobacillus casei ATCC 7469 dihydrofolate reductase; set-up: species or system Lacticaseibacillus casei
[3] = system: Lacticaseibacillus casei; experiment: Antimicrobial activity against folate-dependent Lactobacillus casei ATCC 7469 assessed as growth inhibition; format: functional, organism-based
[4] = system: L1210; experiment: Antitumor activity against mouse L1210 cells allografted in BDF/1 hybrid mouse assessed as increase in life span at 50 to 200 mg/kg, ip first dose treated 24 hrs after tumor implantation and on day 4 and 7; format: functional; conditions: dose mg/kg 50-200; route intraperitoneal
In short: (§1)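 Male BDF/1 hybrid mice were inoculated ip with 10⁵ L-1210 leukemia cells and then given three doses (mg/kg × 3). The read-out was percent increase in life span (% ILS) compared with untreated control animals, reported at the optimal dose.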

[5] = molecular target: T1, Thymidylate synthase (Lactobacillus casei, UniProt P00469); experiment: Inhibition of Lactobacillus casei ATCC 7469 thymidylate synthase; set-up: species or system Lacticaseibacillus casei
T1 sequence (P00469 whole entry): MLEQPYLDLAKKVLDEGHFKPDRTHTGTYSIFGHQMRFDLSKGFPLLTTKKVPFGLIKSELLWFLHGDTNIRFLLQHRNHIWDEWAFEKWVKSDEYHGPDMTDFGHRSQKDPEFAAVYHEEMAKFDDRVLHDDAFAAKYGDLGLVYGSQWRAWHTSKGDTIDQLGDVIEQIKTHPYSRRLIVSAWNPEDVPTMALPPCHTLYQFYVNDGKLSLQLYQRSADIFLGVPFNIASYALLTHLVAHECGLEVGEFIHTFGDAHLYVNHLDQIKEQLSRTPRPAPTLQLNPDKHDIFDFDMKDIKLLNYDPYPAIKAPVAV

[6] = system: L1210; experiment: Antitumor activity against mouse L1210 cells allografted in BDF/1 hybrid mouse assessed as increase in life span at 200 mg/kg, ip first dose treated 24 hrs after tumor implantation and on day 4 and 7; format: functional; conditions: route intraperitoneal; in short: as §1
[7] = system: L1210; experiment: Antitumor activity against mouse L1210 cells allografted in BDF/1 hybrid mouse assessed as increase in life span at 400 mg/kg, ip first dose treated 24 hrs after tumor implantation and on day 4 and 7; format: functional; conditions: route intraperitoneal; in short: as §1
[8] = system: L1210; experiment: Antitumor activity against mouse L1210 cells allografted in BDF/1 hybrid mouse assessed as increase in life span at 30 mg/kg, ip first dose treated 24 hrs after tumor implantation and on day 4 and 7; format: functional; conditions: route intraperitoneal; in short: as §1

Sequence of Dihydrofolate reductase (P00381 whole entry): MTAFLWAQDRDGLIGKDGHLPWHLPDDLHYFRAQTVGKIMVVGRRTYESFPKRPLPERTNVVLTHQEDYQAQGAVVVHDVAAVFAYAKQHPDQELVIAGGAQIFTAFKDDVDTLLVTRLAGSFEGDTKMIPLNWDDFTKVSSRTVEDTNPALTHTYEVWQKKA

| SMILES | IC50 [1] [µg/mL] | IC50 [2] [nM] | IC50 [3] [ng/mL] | ILS [4] [%] | IC50 [5] [µM] | ILS at 200 mg/kg [6] [%] | ILS at 400 mg/kg [7] [%] | ILS at 30 mg/kg [8] [%] |
| --- | --- | --- | --- | --- | --- | --- | --- | --- |
| COC(=O)C[C@H](NC(=O)Nc1ccc(N(C)Cc2cnc3nc(N)nc(N)c3n2)cc1)C(=O)OC | 3.9 (≈ 8.07 µM) | 600 | 6 (≈ 0.0124 µM) |  |  |  |  |  |
| COC(=O)CCC1NC(=O)N(c2ccc(N(C)Cc3cnc4nc(N)nc(N)c4n3)cc2)C1=O (racemic) | 6.7 (≈ 14.4 µM) | 4000 | 104 (≈ 0.223 µM) | 0 |  |  |  |  |
| COC(=O)CC[C@H](NC(=O)Nc1ccc(N(C)Cc2cnc3nc(N)nc(N)c3n2)cc1)C(=O)OC | 3.5 (≈ 7.03 µM) | 300 | 6 (≈ 0.0121 µM) |  |  |  |  |  |
| CN(Cc1cnc2nc(N)nc(N)c2n1)c1ccc(NC(=O)NC(CCC(=O)O)C(=O)O)cc1 (racemic) | 0.4 (≈ 0.852 µM) | 80 | 8 (≈ 0.017 µM) |  | 250 | 55 |  |  |
| CN(Cc1cnc2nc(N)nc(N)c2n1)c1ccc(NC(=O)NC(CC(=O)O)C(=O)O)cc1 (racemic) | 3.2 (≈ 7.03 µM) | 50 | 150 (≈ 0.329 µM) |  | 190 |  | 22 |  |
| CN(Cc1cnc2nc(N)nc(N)c2n1)c1ccc(C(=O)N[C@@H](CCC(=O)O)C(=O)O)cc1 [METHOTREXATE] | 0.02 (≈ 0.044 µM) |  |  |  |  |  |  | 88 |
